Measured values as given in PMC9902323 (Clinical Drug Investigation, 2023).

How the values were obtained:
Pharmacokinetics = type: in vivo, human; conditions: single s.c. dose 5.6 U/kg; p < 0.001
[1] = tested on: individuals with type 2 diabetes; test: Safety assessments; type: in vivo, human; conditions: all injection regions; N (%) of 25
Summary of the method: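 Over three treatment periods, 25 participants with type 2 diabetes each received one 5.6 U/kg s.c. dose per region (thigh, abdomen, upper arm), stayed in-house to 60 h, and underwent a 36–60 h glucose clamp at 7.5 mmol/L. Monitoring covered adverse events, labs, vital signs and examination. Hypoglycaemia levels: 1, plasma glucose <3.9 and ≥3.0 mmol/L; 2, <3.0 mmol/L; 3, severe cognitive impairment needing assistance.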

albumin = conditions: after s.c. administration and absorption into the circulation; cited from earlier work

## insulin icodec
Pharmacokinetics
  Cmax after single dose higher for upper arm versus thigh: 24%
[1]
  Participants reporting adverse events: 12 (48%) participants
albumin
  Binding to albumin: binds strongly to albumin
